# Measurements from different studies.
# Lines come from different studies, so protocols differ.
# Target: Mitogen-activated protein kinase kinase kinase 3 (MAP3K3, Homo sapiens, UniProt Q99759)
# One construct used (Q99759 1-626): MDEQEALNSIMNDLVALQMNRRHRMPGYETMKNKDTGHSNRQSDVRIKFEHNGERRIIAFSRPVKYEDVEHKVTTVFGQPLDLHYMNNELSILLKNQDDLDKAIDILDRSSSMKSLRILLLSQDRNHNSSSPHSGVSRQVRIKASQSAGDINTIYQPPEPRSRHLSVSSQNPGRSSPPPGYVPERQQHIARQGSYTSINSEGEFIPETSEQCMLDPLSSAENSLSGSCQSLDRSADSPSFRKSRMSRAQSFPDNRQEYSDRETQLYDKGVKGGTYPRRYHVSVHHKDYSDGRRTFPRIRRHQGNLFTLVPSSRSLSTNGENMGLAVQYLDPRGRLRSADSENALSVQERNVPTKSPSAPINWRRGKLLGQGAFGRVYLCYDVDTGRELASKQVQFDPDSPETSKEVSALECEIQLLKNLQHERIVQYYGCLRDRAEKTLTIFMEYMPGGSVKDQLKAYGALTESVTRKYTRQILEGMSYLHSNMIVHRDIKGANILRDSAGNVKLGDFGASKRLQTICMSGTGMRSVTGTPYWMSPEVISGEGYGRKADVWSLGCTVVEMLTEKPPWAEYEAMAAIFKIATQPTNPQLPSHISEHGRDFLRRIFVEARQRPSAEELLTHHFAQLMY
Compound,assay,setting,quantity,value
C1=C/COCc2cc(ccc2OCCN2CCCC2)Nc2nccc(n2)-c2cccc(c2)COC/1,binding,0.1 µM,remaining binding,53%
C#Cc1cc(-c2cc(Nc3nc(N[C@@H](C)c4ccc(F)cn4)ncc3Cl)n[nH]2)ccc1C=O,"enzyme activity, inhibitor",0.2 µM,inhibition,48.8%
CC(C)S(=O)(=O)c1ccc2nccc(Nc3ccc4sc(C5CCCC5)nc4c3)c2c1,"enzyme activity, inhibitor",1 µM,activity vs control,105%
Cc1cc(O)c(-c2ccc([C@@H](C)CN(C)C)cc2)c2c1[nH]c(=O)c1sccc12,"enzyme activity, inhibitor",0.1 µM,inhibition,0.395%
CO[C@@H]1[C@H](N(C)C(=O)c2ccccc2)C[C@H]2O[C@]1(C)n1c3ccccc3c3c4c(c5c6ccccc6n2c5c31)C(=O)NC4,"enzyme activity, inhibitor",1 µM,inhibition,86%
C[C@H]1CC[C@H](n2c3cnccc3c3cnc(Nc4ccc5c(n4)CCN(C(=O)CO)C5)nc32)CC1,"binding, competition with immobilised ligand",1 µM,remaining binding,81%
CC#CC(=O)N1CCC[C@H]1c1nc(-c2ccc(C(=O)Nc3ccccn3)cc2)c2c(N)nccn12,"enzyme activity, inhibitor",1 µM,inhibition,25%
CN1CCN(C(=O)c2ccc(NC(=O)Nc3ccc(N(C)c4ccnc(Nc5ccc(CS(C)(=O)=O)cc5)n4)cc3)cc2)CC1,"binding, competition with immobilised ligand",1 µM,remaining binding,57%
CCCCC(=O)Nc1ccc(-c2ccc3ncn(CCC)c(=O)c3c2)cn1,"binding, competition with immobilised ligand",0.5 µM,remaining binding,100%
